Assay [1] deals with T1, Adrenergic receptor alpha-1 (Rattus norvegicus, UniProt P15823+P23944+P43140).
T1 sequence (P15823 whole entry): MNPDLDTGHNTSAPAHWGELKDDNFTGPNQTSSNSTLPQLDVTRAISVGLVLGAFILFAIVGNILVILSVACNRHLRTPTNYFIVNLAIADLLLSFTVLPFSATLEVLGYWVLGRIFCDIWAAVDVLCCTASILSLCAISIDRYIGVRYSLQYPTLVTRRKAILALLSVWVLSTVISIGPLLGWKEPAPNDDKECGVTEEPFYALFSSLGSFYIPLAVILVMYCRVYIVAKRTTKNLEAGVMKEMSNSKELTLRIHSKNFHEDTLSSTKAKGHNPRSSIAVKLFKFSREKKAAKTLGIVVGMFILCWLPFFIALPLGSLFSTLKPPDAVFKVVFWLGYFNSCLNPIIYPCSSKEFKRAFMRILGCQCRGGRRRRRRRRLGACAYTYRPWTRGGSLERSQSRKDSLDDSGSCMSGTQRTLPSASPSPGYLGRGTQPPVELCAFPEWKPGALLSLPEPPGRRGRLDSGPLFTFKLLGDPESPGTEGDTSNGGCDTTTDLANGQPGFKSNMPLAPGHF
T1 sequence (P23944 whole entry): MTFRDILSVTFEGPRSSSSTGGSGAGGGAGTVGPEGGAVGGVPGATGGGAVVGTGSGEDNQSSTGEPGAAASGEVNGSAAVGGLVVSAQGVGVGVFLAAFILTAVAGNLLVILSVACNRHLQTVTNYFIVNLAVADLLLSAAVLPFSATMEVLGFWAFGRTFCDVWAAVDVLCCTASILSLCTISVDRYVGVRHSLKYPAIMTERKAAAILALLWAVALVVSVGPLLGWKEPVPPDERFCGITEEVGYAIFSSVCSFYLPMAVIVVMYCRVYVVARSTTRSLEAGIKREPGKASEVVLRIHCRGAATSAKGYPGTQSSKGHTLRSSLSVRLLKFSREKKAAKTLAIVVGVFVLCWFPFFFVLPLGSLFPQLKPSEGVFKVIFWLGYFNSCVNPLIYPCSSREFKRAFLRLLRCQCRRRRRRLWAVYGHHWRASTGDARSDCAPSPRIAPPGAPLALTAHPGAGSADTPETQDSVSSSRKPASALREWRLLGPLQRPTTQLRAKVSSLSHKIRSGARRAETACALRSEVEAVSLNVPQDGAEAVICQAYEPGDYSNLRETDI
T1 sequence (P43140 whole entry): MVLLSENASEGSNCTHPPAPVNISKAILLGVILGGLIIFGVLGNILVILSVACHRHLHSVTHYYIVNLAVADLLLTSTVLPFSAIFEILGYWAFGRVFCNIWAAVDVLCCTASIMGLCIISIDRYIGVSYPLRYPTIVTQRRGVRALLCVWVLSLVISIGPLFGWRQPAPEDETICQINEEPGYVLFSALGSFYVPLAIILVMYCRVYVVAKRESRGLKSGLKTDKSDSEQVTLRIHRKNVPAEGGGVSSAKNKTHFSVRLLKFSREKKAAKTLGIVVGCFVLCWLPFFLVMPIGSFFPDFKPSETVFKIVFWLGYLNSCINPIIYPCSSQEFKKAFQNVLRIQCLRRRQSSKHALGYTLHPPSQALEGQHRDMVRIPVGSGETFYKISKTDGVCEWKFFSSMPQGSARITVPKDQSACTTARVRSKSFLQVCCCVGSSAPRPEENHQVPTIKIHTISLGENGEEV
The assay can be described thus: Binding affinity at Alpha-1 adrenergic receptors on rat cortical membranes by [3H]prazosin displacement. The method, boiled down:
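Rat cortical membranes incubated with [3H]-prazosin and test compound. Six concentrations per experiment, each run in triplicate; Ki derived from IC50 by the Cheng–Prusoff method and given as the mean of 2–3 experiments.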

Assay [2] has as its target T2, 5-hydroxytryptamine receptor 1A (Homo sapiens) (UniProt P08908).
T2 sequence (whole entry): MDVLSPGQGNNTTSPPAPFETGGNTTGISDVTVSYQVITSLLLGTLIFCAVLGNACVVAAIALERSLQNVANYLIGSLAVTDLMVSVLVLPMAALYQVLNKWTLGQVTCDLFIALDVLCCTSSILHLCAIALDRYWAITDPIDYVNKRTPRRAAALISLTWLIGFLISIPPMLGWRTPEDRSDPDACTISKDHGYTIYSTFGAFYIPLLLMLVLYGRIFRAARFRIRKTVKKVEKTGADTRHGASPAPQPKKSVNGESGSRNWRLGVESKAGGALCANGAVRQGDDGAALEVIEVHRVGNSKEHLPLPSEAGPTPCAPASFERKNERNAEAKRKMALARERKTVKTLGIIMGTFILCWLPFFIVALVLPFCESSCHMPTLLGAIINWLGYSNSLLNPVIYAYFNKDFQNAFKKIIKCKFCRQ
The assay can be described thus: Binding affinity for 5-hydroxytryptamine 1A receptor was determined by incubating human 5-hydroxytryptamine 1A receptor transfected CHO cells with [3H]8-OH-DPAT. The assay is classed as cell-based. More on the design: concentration or dose not given beside the values. The following applies: concentration not given here. The method, boiled down: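 Displacement of [3H]-8-OH-DPAT binding in CHO cells transfected with human 5-HT1A receptors. Test compound at six concentrations, triplicate wells per experiment. IC50 converted to Ki (Cheng–Prusoff) and reported as the mean of 2–3 independent experiments.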

Assay [3] has as its target Sodium-dependent serotonin transporter (Rattus norvegicus, UniProt P31652). The assay can be described thus: In vitro for its binding affinity for serotonin transporter RB5-HT-T in rat cortical membranes. Format: cell membranes. The method, boiled down:
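Serotonin transporter affinity (RB5-HT-T). Compound tested at six concentrations in triplicate. Ki calculated from IC50 by Cheng–Prusoff and given as the mean of 2–3 experiments.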

In assay [4] the target is Adrenergic receptor alpha-1 (Rattus norvegicus) (UniProt P15823+P23944+P43140). The assay is described as follows: In vitro inhibition of [3H]prazosin binding to rat Alpha-1 adrenergic receptors on cortical membranes at 1 uM. Format: cell membranes. The following applies: Membrane.

Structures are written as SMILES.

Sodium-dependent serotonin transporter, sequence (P31652 whole entry): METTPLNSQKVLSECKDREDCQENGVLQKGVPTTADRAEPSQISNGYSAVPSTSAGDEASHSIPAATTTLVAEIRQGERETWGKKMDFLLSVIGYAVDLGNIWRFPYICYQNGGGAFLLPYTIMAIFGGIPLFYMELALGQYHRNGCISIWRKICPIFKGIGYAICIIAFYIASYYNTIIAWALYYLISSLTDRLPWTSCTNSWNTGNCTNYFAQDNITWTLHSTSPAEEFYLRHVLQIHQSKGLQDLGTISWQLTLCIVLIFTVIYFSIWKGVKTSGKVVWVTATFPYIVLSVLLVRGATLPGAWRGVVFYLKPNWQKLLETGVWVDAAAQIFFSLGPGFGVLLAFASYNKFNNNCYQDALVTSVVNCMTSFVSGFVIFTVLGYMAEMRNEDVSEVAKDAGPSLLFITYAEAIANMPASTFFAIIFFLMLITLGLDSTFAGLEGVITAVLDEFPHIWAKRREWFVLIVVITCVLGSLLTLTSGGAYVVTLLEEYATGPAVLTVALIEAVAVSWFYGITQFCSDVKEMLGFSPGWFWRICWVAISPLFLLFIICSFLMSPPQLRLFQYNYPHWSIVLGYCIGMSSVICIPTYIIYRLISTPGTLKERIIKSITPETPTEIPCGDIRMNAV

What is called Ki is the dissociation constant of the complex between target and ligand, obtained from inhibition or displacement. Consider `COc1ccc2c(c1)CCN(CCCc1c[nH]c3ccc(F)cc13)C2`, for which, in assay [1], the Ki is 58 nM.
The term inhibition denotes the drop in the measured response relative to a control, in per cent. `N#Cc1ccc2[nH]cc([C@H]3CC[C@H](N4CCc5ccccc5C4)CC3)c2c1` registered an inhibition in assay [2] of 10%. The Ki was 88 nM in assay [1] and 10 nM in assay [3].
Consider `N#Cc1ccc2[nH]cc([C@H]3CC[C@@H](NCc4ccccc4)CC3)c2c1`, for which the inhibition in assay [2] is 15%; in assay [4] it was 17%. In addition, in assay [3], the inhibition constant Ki was 7.5 nM.
With `N#Cc1ccc2[nH]cc([C@H]3CC[C@H](NCc4ccccc4)CC3)c2c1`, the inhibition is 37% in assay [2] and 28% in assay [4]. This compound registered a Ki in assay [3] of 25 nM.
With `N#Cc1ccc2[nH]cc([C@H]3CC[C@H](NCCc4ccccc4)CC3)c2c1`, the figures for the inhibition in assay [2] and in assay [4] were 0% and 56%, respectively. Further, the Ki in assay [3] worked out at 1.98 nM.
In assay [2], `COc1cccc2c1CN([C@H]1CC[C@H](c3c[nH]c4ccc(C#N)cc43)CC1)CC2` gave an inhibition of 46%. In assay [3], this compound came in with a Ki of 7.5 nM.
As to `c1ccc(CN[C@H]2CC[C@H](c3c[nH]c4ccccc43)CC2)cc1`, the results for the inhibition in assay [2] and in assay [4] were 32% and 64%, respectively. Moreover, the Ki in assay [3] worked out at 107 nM.
Compound `COc1ccc2c(c1)CCN([C@H]1CC[C@H](c3c[nH]c4ccc(C#N)cc43)CC1)C2` displayed an inhibition in assay [2] of 74%. For the same compound, the Ki in assay [1] was found to be 228 nM; in assay [3], 8 nM.
With `Fc1ccc2[nH]cc([C@H]3CC[C@@H](NCc4ccccc4)CC3)c2c1`, the inhibition in assay [2] amounted to 3%; in assay [4], 9%. Further, the Ki in assay [3] was found to be 21 nM.
With `N#Cc1ccc2[nH]cc(C3=CCC(NCc4ccccc4)CC3)c2c1` (configuration not stated), the inhibition in assay [2] was 87%; in assay [4], 27%. The affinity in assay [3], expressed as Ki, was 3.13 nM.
For the compound `COc1ccc2c(c1)CN([C@H]1CC[C@@H](c3c[nH]c4ccc(C#N)cc43)CC1)CC2`, the inhibition in assay [2] was 26%; in assay [4], 11%. Affinity in assay [3] was put at a Ki of 0.8 nM.
Take `N#Cc1ccc2[nH]cc(C3=CCC(N4CCCCC4)CC3)c2c1` (configuration not stated): the inhibition amounted to 0% in assay [2] and 10% in assay [4]. The compound also yielded a Ki in assay [3] of 178 nM.
The compound `Fc1ccc2[nH]cc(CCCN3CCc4ccccc4C3)c2c1` yielded an inhibition in assay [2] of 48%.
With `N#Cc1ccc2[nH]cc(C3=CCC(NCCc4ccccc4)CC3)c2c1` (configuration not stated), the inhibition in assay [2] amounted to 41%; in assay [4], 32%. In assay [3], this compound came in with an inhibition constant Ki of 1.54 nM.
In assay [2], `COc1ccc2c(c1)CN([C@H]1CC[C@H](c3c[nH]c4ccc(C#N)cc43)CC1)CC2` came in with an inhibition of 48%. For the same compound, the Ki in assay [1] amounted to 113 nM; in assay [3], 12 nM.
In turn, `COc1cccc2c1CN([C@H]1CC[C@@H](c3c[nH]c4ccc(C#N)cc43)CC1)CC2` had an inhibition in assay [2] of 14%. In assay [3], this compound gave a Ki of 1.01 nM.
As for `N#Cc1ccc2[nH]cc([C@H]3CC[C@@H](NCCc4ccccc4)CC3)c2c1`, the values for the inhibition in assay [2] and in assay [4] were 0% and 40%, respectively. The Ki in assay [3] came to 7.5 nM.
On to `COc1cccc2c1CCN([C@H]1CC[C@@H](c3c[nH]c4ccc(C#N)cc43)CC1)C2`, for which the inhibition in assay [2] was determined as 7%. Moreover, the Ki in assay [3] was found to be 0.61 nM.
Turning to `COc1ccc2c(c1)CCN([C@H]1CC[C@@H](c3c[nH]c4ccc(C#N)cc43)CC1)C2`, the values for the inhibition in assay [2] and in assay [4] were 21% and 11%, respectively. The same compound returned a Ki in assay [3] of 0.1 nM.
The compound `N#Cc1ccc2[nH]cc([C@H]3CC[C@@H](N4CCc5ccccc5C4)CC3)c2c1` gave an inhibition in assay [2] of 0%. Also, the Ki in assay [1] amounted to 337 nM; in assay [3], 1.23 nM.
As to `N#Cc1ccc2[nH]cc([C@H]3CC[C@H](N4CCCCC4)CC3)c2c1`, the inhibition in assay [2] is 0%; in assay [4] it was 14%. The compound also had an inhibition constant (Ki) in assay [3] of 152 nM.
The compound `COc1cccc2c1CCN([C@H]1CC[C@H](c3c[nH]c4ccc(C#N)cc43)CC1)C2` had an inhibition in assay [2] of 47%. In assay [3], this compound displayed a Ki of 12 nM.
Take `Fc1ccc2[nH]cc([C@H]3CC[C@H](NCc4ccccc4)CC3)c2c1`: the inhibition was 11% in assay [2] and 8% in assay [4]. In assay [3], the Ki amounted to 16 nM.
Regarding `N#Cc1ccc2[nH]cc([C@H]3CC[C@@H](N4CCCCC4)CC3)c2c1`, the figures for the inhibition in assay [2] and in assay [4] were 0% and 3%, respectively. The compound also displayed a Ki in assay [3] of 22 nM.
As for `c1ccc(CN[C@H]2CC[C@@H](c3c[nH]c4ccccc43)CC2)cc1`, the results for the inhibition in assay [2] and in assay [4] were 0% and 21%, respectively. This compound gave a Ki in assay [3] of 855 nM.

Values taken from ChEMBL document CHEMBL1134143, “Studies towards the next generation of antidepressants. Part 1: Indolylcyclohexylamines as potent serotonin reuptake inhibitors” (Bioorg Med Chem Lett, 2001).
